Published values of several laboratories.
Protocols differ between the studies behind these lines.
Target: RAC-gamma serine/threonine-protein kinase (AKT3, Homo sapiens, UniProt Q9Y243)

O=C(c1ccc(Nc2ncc(Cl)c(-c3cc4ccccc4s3)n2)cc1)N1CCC(N2CCCC2)CC1
remaining binding (binding, competition with immobilised ligand; 1 µM): 100%

NS(=O)(=O)c1cc(NC(=O)C2(c3ccccc3Cl)CC2)ccc1Oc1cccc(Cl)c1
remaining binding (cell-free assay, competition with immobilised ligand; 1 µM): 79%

CN(C)c1nccc(-c2cnc3ncccn23)n1
remaining binding (binding; 1 µM): 91%

COc1cnc(Nc2cccc(S(N)(=O)=O)c2)nc1N1CCN(c2ccccc2)CC1
remaining binding (binding, competition with immobilised ligand; 1 µM): 100%

O=C(O)[C@@H]1[C@@H](Cn2nnc3ccccc3c2=O)CC[C@H]1C(=O)c1ccc(OCCC2CCOCC2)cc1
remaining binding (cell-free assay, competition with immobilised ligand; 1 µM): 100%

C[C@H]1CCN(c2nccc(-c3cnn4ncccc34)n2)C1
remaining binding (binding; 1 µM): 99%

Cc1noc([C@H]2C[C@@H](c3ccc(C(F)(F)F)cc3)CN(C(=O)N3CCS(=O)(=O)C3)C2)n1
remaining binding (cell-free assay, competition with immobilised ligand; 1 µM): 100%

O=C(c1ccc(Nc2nccc(-c3cc4ccccc4s3)n2)cc1)N1CCC(N2CCCC2)CC1
remaining binding (binding, competition with immobilised ligand; 1 µM): 100%

c1ccc(N2CCN(Cc3nc4ccccc4[nH]3)CC2)nc1
remaining binding (binding, competition with immobilised ligand; 1 µM): 100%

F[C@@H]1CCN(c2nccc(-c3cnn4ncccc34)n2)C1
remaining binding (binding; 1 µM): 93%

CCCOc1ccc([C@H]2[C@H](C(=O)O)[C@@H](c3ccc4c(c3)OCO4)CN2CC(=O)Nc2c(CC)cccc2CC)cc1
remaining binding (cell-free assay, competition with immobilised ligand; 1 µM): 82%

Cc1cnn2ncc(-c3ccnc(N(C)C)n3)c2c1
remaining binding (binding; 1 µM): 98%

COc1cnc(Nc2cccc(S(N)(=O)=O)c2)nc1N1CCN(c2ccccc2)C(=O)C1
remaining binding (binding, competition with immobilised ligand; 1 µM): 100%

N[C@@H]1CCN(c2nccc(-c3cnn4ncccc34)n2)C1
remaining binding (binding; 1 µM): 95%

CCN1CCN(Cc2ccc(C(=O)Nc3ccc(C)c(Oc4ccc5c(c4)CC(=O)N5)c3)cc2C(F)(F)F)CC1
remaining binding (binding, competition with immobilised ligand; 1 µM): 89%

c1cncc(-c2cccc(Nc3nccc(NC4CCCCC4)n3)c2)c1
remaining binding (binding, competition with immobilised ligand; 10 µM): 69%

O=C(NS(=O)(=O)c1ccc(NCC2CCOCC2)c([N+](=O)[O-])c1)c1ccc(N2CCN(Cc3ccc(C(F)(F)F)cc3-c3ccc(Cl)cc3)CC2)cc1Oc1cnc2[nH]ccc2c1
remaining binding (cell-free assay, competition with immobilised ligand; 1 µM): 89%

CN(C)c1nccc(-c2cnn3ncccc23)n1
remaining binding (binding; 1 µM): 100%

O=C(NCC1CCOCC1)c1n[nH]cc1NC(=O)c1c(F)cccc1F
remaining binding (binding, competition with immobilised ligand; 1 µM): 90%

FC(F)(F)Oc1cccc(-c2cnc3ccc(-c4ccncc4)nn23)c1
remaining binding (cell-free assay, competition with immobilised ligand; 5 µM): 99%

O=C(NCCCN1CCOCC1)c1ccc(Nc2nccc(-c3cc4ccccc4s3)n2)cc1
remaining binding (binding, competition with immobilised ligand; 1 µM): 100%
